Published values of several laboratories.
Protocols differ between the studies behind these lines.
Target: Activin receptor type-1 (ACVR1, Homo sapiens, UniProt Q04771)
One construct used (Q04771 1-509): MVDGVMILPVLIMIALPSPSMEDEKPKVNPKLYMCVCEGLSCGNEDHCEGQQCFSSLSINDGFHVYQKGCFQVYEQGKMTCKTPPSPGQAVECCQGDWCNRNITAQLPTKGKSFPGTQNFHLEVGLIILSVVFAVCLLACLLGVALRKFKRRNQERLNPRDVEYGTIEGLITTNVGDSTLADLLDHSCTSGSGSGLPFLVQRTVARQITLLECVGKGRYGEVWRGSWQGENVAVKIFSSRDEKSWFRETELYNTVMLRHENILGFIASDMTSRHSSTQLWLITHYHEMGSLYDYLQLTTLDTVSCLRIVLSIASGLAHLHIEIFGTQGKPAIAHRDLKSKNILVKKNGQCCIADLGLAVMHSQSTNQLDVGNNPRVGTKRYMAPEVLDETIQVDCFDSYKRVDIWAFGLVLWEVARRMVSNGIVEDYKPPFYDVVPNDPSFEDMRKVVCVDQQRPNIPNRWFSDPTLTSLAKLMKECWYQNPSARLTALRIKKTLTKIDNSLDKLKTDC

Compound | read-out | mode | method | tested at | measurement | value
CN1CCN(c2cnc3c(C4CCN(C(=O)c5ccc(OC(F)(F)F)cc5N)CC4)ncnc3c2)CC1 | cell-free assay | – | competition with immobilised ligand | 1 µM | remaining binding | 100%
Cc1cnc(NC2CCOCC2)nc1-n1cnc(C(=O)NC(CN)c2cc(F)cc(Cl)c2)c1 (centres unmarked) | enzyme activity | inhibitor | radiometric | 1 µM | remaining activity | 96%
N#CCCc1ccc2c(c1)-c1[nH]c3ccc([N+](=O)[O-])cc3c1CC(=O)N2 | cell-free assay | – | – | 0.5 µM | remaining signal | 58.8%
COc1cccc(CNC(=O)c2nc3scc(COCc4ccc(C(=O)O)cc4)c3c(=O)[nH]2)c1 | cell-free assay | – | competition with immobilised ligand | 1 µM | remaining binding | 94.3%
Nc1ncnc2occ(-c3ccc(NC(=O)Nc4cc(C(F)(F)F)ccc4F)cc3)c12 | cell-free assay | – | – | 20 µM | remaining signal | 72%
Cc1c(NC(=O)c2cc(C(N)=O)nc3cc(F)ccc23)c(C(F)(F)F)nn1Cc1ccc(C#N)cc1 | cell-free assay | – | competition with immobilised ligand | 1 µM | remaining binding | 87%
CC(C)(C)c1nc2c(s1)c1nc(N)ncc1c1ccc(NS(=O)(=O)c3c(F)cccc3F)c(F)c12 | enzyme activity | inhibitor | radiometric | 1 µM | remaining activity | 79%
Clc1ccc(Nc2nnc(Cc3ccncc3)c3ccccc23)cc1 | cell-free assay | – | – | 0.5 µM | remaining signal | 96.1%
O=C(O)[C@H]1[C@H](Cn2nnc3ccccc3c2=O)CC[C@@H]1C(=O)c1ccc(OCCC2CCOCC2)cc1 | cell-free assay | – | competition with immobilised ligand | 1 µM | remaining binding | 100%
Cn1c2c(c3ccc(Cl)c(Cl)c31)C(C#N)C(C)(C)NC2=O (centres unmarked) | thermal stability | – | DSF | 10 µM | ΔTm | 1.1 °C
O=C(NS(=O)(=O)c1ccc(NCC2CCOCC2)c([N+](=O)[O-])c1)c1ccc(N2CCN(Cc3ccc(C(F)(F)F)cc3-c3ccc(Cl)cc3)CC2)cc1Oc1cnc2[nH]ccc2c1 | cell-free assay | – | competition with immobilised ligand | 1 µM | remaining binding | 89%
Cc1ccc(C(=O)Nc2ccc(CN3CCN(C)CC3)c(C(F)(F)F)c2)cc1C#Cc1cnc2cccnn12 | cell-free assay | – | – | 23.5 nM | remaining signal | 100%
O=C(Nc1cnn(-c2csc(C(=O)NC3COC3)c2)c1)Nc1c(F)cccc1Cl | enzyme activity | inhibitor | – | 5 µM | remaining activity | 95.7%
CC(C)CC(=O)N1CCc2nc(-c3ccc(Br)cc3)nc(N(C)Cc3ccccc3)c2C1 | cell-free assay | – | competition with immobilised ligand | 0.1 µM | remaining binding | 100%
Cn1c2c(c3ccc(Cl)c(Cl)c31)C(C#N)C1(CCOCC1)NC2=O (centres unmarked) | thermal stability | – | DSF | 10 µM | ΔTm | 0.1 °C
COc1cc2c(N3CCN(C(=O)Nc4ccc(OC(C)C)cc4)CC3)ncnc2cc1OCCCN1CCCCC1 | cell-free assay | – | – | 0.5 µM | remaining signal | 145%
Cn1c2c(Cl)c(Cl)ccc2c2cn[nH]c(=O)c21 | thermal stability | – | DSF | 10 µM | ΔTm | 3.3 °C
Cc1cc(NC(=O)c2cccc3cc(-c4cccc5[nH]nc(N)c45)ccc23)ccc1F | enzyme activity | inhibitor | – | 0.1 µM | activity vs control | 105%
CCC1(CC)NC(=O)c2c(c3ccc(Cl)c(Cl)c3n2C)C1C#N (centres unmarked) | thermal stability | – | DSF | 10 µM | ΔTm | 0.2 °C
CCOc1cc(-c2nncn2C)ccc1Nc1ncc2cc(C)nc(NCC(C)(C)C)c2n1 | cell-free assay | – | TR-FRET | 1 µM | inhibition | ≤ 15%
